Source: PMC6403082 (International Journal of Neuropsychopharmacology, 2018)
Where two headings read alike, the source gives them in different places. Peptide text beside a SMILES is read from it.

What was measured:
NMDA, glutamate = assay: Radioligand displacement, NMDA glutamate site; format: binding; settings: 30 μM test compound
NMDA, polyamine = assay: Radioligand displacement, NMDA polyamine site; format: binding; settings: 30 μM test compound
NMDA, glycine = NMDA, glycine (Homo sapiens, UniProt Q05586); assay: Radioligand displacement, NMDA glycine site; format: binding; settings: 30 μM test compound
NMDA, PCP = assay: Radioligand displacement, NMDA PCP site; format: binding; settings: 30 μM test compound
NMDA, MK-801 = assay: Radioligand displacement, NMDA MK-801 site; format: binding; settings: 30 μM test compound; inhibition >50% considered meaningful
[1] = test system: NMDAR current in rat cortical slices; settings: 100 μM 7-CK; ref Kemp et al., 1988; cited from earlier work
[2] = test system: NMDAR in rat primary cortical neurons; assay: Intracellular Ca2+ influx; format: cell-based; settings: for Effect on 10 μM NMDA-induced calcium response: 300 μM 7-CK or 10 μM MDL; for EC50: rat primary cortical neurons
[3] = target: mutant NR1-NR2B receptors (NR1 F484A/T518L) (Homo sapiens, UniProt Q05586+Q13224, F484A/T518L); assay: [3H] MK-801 binding at glycine-site mutant NR1-NR2B; format: biochemical; settings: NR1 F484A/T518L loss-of-function glycine-site mutant vs wild-type NR1-NR2B
How it was run: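 Crude membranes from transiently transfected HEK cells (NR1-NR2B, wild-type or NR1 F484A/T518L glycine-site mutant), washed in 10 mM Tris·acetate pH 7.4, homogenised, pelleted at 51 500 × g, all at 4°C. […] Then […] [3H] MK-801 (22.5 Ci/mmol) added for 15 min (nonequilibrium), and filtered. n = 18, 2-tailed t test.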

[4] = mPFC microdialysis of rapastinel; format: in vivo; settings: rat, sc
How it was run: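 Freely moving rats had guide cannulae implanted in mPFC (AP +3.2, L +0.5, V −1.5 mm from bregma/dura). After 7 days of recovery, a probe was inserted (3-mm membrane, 50 kDa cutoff) and perfused with aCSF at 1 μL/min (148 NaCl, 4 KCl, 0.8 MgCl2, 1.4 CaCl2, 1.2 Na2HPO4, 0.3 NaH2PO4 mM; pH 7.2). Test compound was given s.c. in sterile saline.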

[5] = target: mutant NR2B (R393E) NMDAR in HEK293 cells (Homo sapiens, UniProt Q05586+Q13224, R393E); assay: Intracellular calcium response in HEK cells, NR2B R393E; format: cell-based
Chain of mutant NR2B (R393E) NMDAR in HEK293 cells (Q13224 27-1484 R393E, other chains not shown): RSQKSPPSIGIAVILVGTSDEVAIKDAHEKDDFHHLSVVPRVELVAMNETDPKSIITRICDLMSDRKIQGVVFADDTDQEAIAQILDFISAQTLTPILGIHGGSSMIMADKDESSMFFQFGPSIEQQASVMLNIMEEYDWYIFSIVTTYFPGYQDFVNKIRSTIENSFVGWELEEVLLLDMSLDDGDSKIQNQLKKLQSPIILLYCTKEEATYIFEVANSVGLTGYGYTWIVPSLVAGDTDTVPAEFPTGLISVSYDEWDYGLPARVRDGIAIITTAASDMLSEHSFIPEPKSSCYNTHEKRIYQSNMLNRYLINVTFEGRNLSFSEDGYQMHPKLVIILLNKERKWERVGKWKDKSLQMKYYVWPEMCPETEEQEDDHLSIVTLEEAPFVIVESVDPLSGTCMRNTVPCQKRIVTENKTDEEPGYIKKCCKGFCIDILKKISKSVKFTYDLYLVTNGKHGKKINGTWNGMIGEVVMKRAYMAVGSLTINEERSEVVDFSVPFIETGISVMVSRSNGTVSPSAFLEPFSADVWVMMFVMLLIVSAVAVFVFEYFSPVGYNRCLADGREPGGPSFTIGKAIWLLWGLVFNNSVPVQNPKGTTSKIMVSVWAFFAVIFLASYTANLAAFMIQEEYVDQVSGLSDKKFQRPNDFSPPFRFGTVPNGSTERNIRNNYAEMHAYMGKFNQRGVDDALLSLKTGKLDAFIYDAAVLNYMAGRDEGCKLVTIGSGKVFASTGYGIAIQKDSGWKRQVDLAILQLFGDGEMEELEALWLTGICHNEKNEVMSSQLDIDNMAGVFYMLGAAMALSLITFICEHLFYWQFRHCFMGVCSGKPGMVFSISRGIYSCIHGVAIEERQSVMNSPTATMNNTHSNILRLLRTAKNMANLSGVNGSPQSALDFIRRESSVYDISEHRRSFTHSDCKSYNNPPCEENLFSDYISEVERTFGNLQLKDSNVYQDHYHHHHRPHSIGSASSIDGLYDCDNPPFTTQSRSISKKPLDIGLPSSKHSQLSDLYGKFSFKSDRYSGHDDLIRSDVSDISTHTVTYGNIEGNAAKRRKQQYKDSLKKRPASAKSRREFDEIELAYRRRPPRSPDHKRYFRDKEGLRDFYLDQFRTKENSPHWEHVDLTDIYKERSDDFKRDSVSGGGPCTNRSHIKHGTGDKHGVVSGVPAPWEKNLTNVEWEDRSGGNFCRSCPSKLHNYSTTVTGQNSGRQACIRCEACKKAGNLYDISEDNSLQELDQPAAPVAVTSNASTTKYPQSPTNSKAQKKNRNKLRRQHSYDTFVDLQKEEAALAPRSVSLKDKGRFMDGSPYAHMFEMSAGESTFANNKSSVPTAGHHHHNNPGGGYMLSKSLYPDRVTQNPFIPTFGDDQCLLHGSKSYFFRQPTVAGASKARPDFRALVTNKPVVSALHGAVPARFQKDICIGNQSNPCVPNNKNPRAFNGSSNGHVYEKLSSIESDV

Chain of mutant NR1-NR2B receptors (NR1 F484A/T518L) (Q13224 27-1484, other chains not shown): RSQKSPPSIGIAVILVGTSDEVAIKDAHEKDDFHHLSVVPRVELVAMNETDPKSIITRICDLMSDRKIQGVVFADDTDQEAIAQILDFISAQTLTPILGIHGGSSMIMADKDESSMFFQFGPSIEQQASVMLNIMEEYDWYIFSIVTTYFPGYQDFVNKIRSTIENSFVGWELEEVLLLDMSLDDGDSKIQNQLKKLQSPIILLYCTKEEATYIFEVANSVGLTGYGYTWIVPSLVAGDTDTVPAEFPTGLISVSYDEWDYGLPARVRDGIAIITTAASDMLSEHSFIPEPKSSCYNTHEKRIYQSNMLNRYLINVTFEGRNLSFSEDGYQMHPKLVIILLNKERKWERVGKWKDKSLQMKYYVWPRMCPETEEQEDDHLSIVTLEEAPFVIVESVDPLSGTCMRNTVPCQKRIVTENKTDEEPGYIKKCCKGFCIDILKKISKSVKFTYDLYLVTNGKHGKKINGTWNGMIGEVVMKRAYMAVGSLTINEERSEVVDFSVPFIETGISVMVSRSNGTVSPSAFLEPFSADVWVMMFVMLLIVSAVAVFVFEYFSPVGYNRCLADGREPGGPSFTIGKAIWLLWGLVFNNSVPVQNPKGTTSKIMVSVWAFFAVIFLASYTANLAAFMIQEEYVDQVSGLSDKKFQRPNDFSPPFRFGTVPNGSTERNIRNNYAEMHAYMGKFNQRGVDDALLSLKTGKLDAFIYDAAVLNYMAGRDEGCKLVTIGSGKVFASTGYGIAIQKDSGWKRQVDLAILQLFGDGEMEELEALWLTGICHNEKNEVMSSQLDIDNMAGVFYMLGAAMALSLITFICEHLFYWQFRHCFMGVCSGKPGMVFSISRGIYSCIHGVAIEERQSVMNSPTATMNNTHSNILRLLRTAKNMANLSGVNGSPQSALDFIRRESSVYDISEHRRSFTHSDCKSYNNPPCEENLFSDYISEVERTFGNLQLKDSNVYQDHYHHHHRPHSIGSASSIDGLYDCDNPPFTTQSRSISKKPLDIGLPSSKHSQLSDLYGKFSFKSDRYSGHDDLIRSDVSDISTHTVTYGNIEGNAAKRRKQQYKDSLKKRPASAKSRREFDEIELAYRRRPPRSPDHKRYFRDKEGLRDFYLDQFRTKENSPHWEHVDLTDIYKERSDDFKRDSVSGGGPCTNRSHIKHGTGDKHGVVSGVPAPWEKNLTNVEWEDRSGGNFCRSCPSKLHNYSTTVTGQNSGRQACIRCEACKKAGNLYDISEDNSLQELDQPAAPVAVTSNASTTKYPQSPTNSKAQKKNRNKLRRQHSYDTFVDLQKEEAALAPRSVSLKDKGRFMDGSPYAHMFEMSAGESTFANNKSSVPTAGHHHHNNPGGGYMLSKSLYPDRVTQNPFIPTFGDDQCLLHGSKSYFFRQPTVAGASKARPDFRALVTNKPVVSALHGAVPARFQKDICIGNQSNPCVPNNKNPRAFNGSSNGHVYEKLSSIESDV

SMILES: CNC1(c2ccccc2Cl)CCCCC1=O (racemic) [(R,S)-ketamine]
- NMDA, glutamate (%) radioligand displacement (NMDA, glutamate): −5%
- NMDA, polyamine (%) radioligand displacement (NMDA, polyamine): −16%
- NMDA, glycine (%) radioligand displacement (NMDA, glycine): 17%
- NMDA, PCP (%) radioligand displacement (NMDA, PCP): 94%
- NMDA, MK-801(%) radioligand displacement (NMDA, MK-801): 96%

SMILES: O=C(O)c1cc(O)c2ccc(Cl)cc2n1 [7-CK, 7-chlorokynurenic acid]
- Effect on NMDAR current in rat cortical slices [1]: completely blocked
- Effect on 10 μM NMDA-induced calcium response [2]: completely abolished

SMILES: N[C@H](CCCP(=O)(O)O)C(=O)O [(2R)-amino-5-phosphonopentanoate]
- Effect on calcium response to NMDA + rapastinel + 7-CK ([2]; 100 μM co-infused): inhibited the calcium response

SMILES: N[C@H](CO)C(=O)O [D-serine]
- EC50 ([2]; read-out: EC50, [Ca2+]i mobilization (D-serine)): 0.29 µM

SMILES: NCC(=O)O [Glycine, glycine]
- Enhancement of [3H] MK-801 binding at mutant receptors [3]: failed to enhance

SMILES: O=C(O)/C(=C/c1c(C(=O)O)[nH]c2cc(Cl)cc(Cl)c12)c1ccccc1 [MDL]
- Block of NMDAR activation by 10 μM NMDA and 100 μM D-serine ([2]; 10 μM MDL, n = 5): −98.5 ± 0.2%
- Effect on 10 μM NMDA-induced calcium response [2]: completely abolished

SMILES: CN[C@H](CC(=O)O)C(=O)O [NMDA, N-methyl-D-aspartate]
- EC50 ([2]; read-out: EC50, [Ca2+]i mobilization (NMDA)): 2.8 µM

SMILES: CN[C@@]1(c2ccccc2Cl)CCCCC1=O [R-ketamine]
- NMDA, glutamate (%) radioligand displacement (NMDA, glutamate): 6%
- NMDA, polyamine (%) radioligand displacement (NMDA, polyamine): 1%
- NMDA, glycine (%) radioligand displacement (NMDA, glycine): −5%
- NMDA, PCP (%) radioligand displacement (NMDA, PCP): 88%
- NMDA, MK-801(%) radioligand displacement (NMDA, MK-801): 89%

SMILES: C[C@@H](O)[C@H](N)C(=O)N1CCC[C@H]1C(=O)N1CCC[C@H]1C(=O)N[C@H](C(N)=O)[C@@H](C)O [Rapastinel] (H-TPPT-NH2)
- level at time molar ([4]; brain (mPFC) microdialysate, 10 mg/kg): ~30 nM
- Tmax ([4]; in vivo): ~20 min
- half-life ([4]; in vivo): ~20 min

SMILES: CN[C@]1(c2ccccc2Cl)CCCCC1=O [S-ketamine]
- NMDA, glutamate (%) radioligand displacement (NMDA, glutamate): −6%
- NMDA, polyamine (%) radioligand displacement (NMDA, polyamine): −17%
- NMDA, glycine (%) radioligand displacement (NMDA, glycine): 0%
- NMDA, PCP (%) radioligand displacement (NMDA, PCP): 84%
- IC50 ([2]; read-out: IC50, inhibition of NMDAR-mediated [Ca2+]i accumulation): ~1 µM
- NMDA, MK-801(%) radioligand displacement (NMDA, MK-801): 98%

SMILES: N[C@@H](CCC(=O)O)C(=O)O [glutamate]
- Receptor activation, % of 1 μM glutamate, mutated NR2B (R393E) [5]: 22.6 ± 1.2%
